The record followed here is ChEMBL document CHEMBL1122444, “Sulfonyliminoimidazolidines. A new class of oral hypoglycemic agents. 2. Mode of action and X-ray structure of 1-[[p-[2-(crotonylamino)ethyl]phenyl]sulfonyl]-3-cyclohexyl-2-iminoimidazolidine” (J Med Chem, 1983).

Each structure is given as a SMILES string. Where “and” joins values, the source holds several entries; their conditions need not be identical. Identical values can stand only once.

Assay [1] is filed under the species Oryctolagus cuniculus. Kind of assay: In vitro insulin release was stimulated by the compound at a concentration of 0.9 mmol/L in rabbit pancreas. The assay is classed as functional. The essentials:
(§1)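 Eight rabbit pancreas pieces, pooled from four rabbits per experiment, were incubated in bicarbonate-buffered medium containing 0.6 g/L glucose. Insulin per flask with compound was divided by basal release, taken as the mean of two preceding 20-min periods without compound. Results are mean ± SEM over n experiments.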

For assay [2], the species on record is Oryctolagus cuniculus. Nature of the assay: In vitro insulin release was stimulated by the compound at a concentration of 0.01 mmol/L in rabbit pancreas. In kind it is functional. Put shortly:
as §1

The species named for assay [3] is Rattus norvegicus. Nature of the assay: In vitro inhibition of glucose oxidation by the compound in isolated rat fat cells. The assay is classed as functional, cell-based. The essentials:
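Epididymal fat cells from five young rats (140–160 g) were isolated by collagenase digestion. They were incubated with D-[1-14C]glucose (40 nCi/flask, 0.1 g glucose/L) across a range of compound concentrations. IC50 was read graphically from % inhibition vs log concentration, reported as mean ± SEM over n experiments.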

In assay [4] the test system is Rattus norvegicus. Nature of the assay: In vivo increase of plasma insulin in normal rats at a hypoglycemic dose of 0.17 mmol/kg. In kind it is functional, organism-based.
For assay [5], the species on record is Oryctolagus cuniculus. Nature of the assay: In vitro insulin release was stimulated by the compound at a concentration of 0.003 mmol/L in rabbit pancreas. In kind it is functional. Put shortly:
as §1

The subject of assay [6] is Rattus norvegicus. Nature of the assay: Blood glucose determined in normal rats at a hypoglycemic dose of 0.17 mmol/kg.
The species named for assay [7] is Oryctolagus cuniculus. Kind of assay: In vitro insulin release was stimulated by the compound at a concentration of 0.1 mmol/L in rabbit pancreas. In kind it is functional. Put shortly:
as §1

Assay [8] is filed under the species Oryctolagus cuniculus. Kind of assay: In vitro insulin release was stimulated by the compound at a concentration of 0.03 mmol/L in rabbit pancreas. The assay is classed as functional. The essentials: as §1
For assay [9], the species on record is Oryctolagus cuniculus. Kind of assay: In vitro insulin release was stimulated by the compound at a concentration of 0.3 mmol/L in rabbit pancreas. In kind it is functional. Put shortly:
as §1

In assay [10] the test system is Rattus norvegicus. Kind of assay: […] in normal rats at a hypoglycemic dose of 0.18 mmol/kg. The assay is classed as functional.
Assay [11] deals with Rattus norvegicus. Nature of the assay: In vivo increase of plasma insulin in normal rats at a hypoglycemic dose of 0.18 mmol/kg. The assay is classed as functional, organism-based.
Assay [12] has as its system Rattus norvegicus. Nature of the assay: Percent change in blood glucose in normal rats at a hypoglycemic dose of 0.008 mmol/kg. against control. In kind it is functional. The settings on record: in the assay text read “plasma insulin” for “blood glucose”.
In assay [13] the test system is Rattus norvegicus. Kind of assay: […] in normal rats at a hypoglycemic dose of 0.008 mmol/kg. In kind it is functional.
Assay [14] relates to Rattus norvegicus. Nature of the assay: In vivo increase of plasma insulin in normal rats at a hypoglycemic dose of […]. In kind it is functional, organism-based.
For assay [15], the system named is Rattus norvegicus. Kind of assay: In vivo increase of plasma insulin in normal rats at a hypoglycemic dose of […]. In kind it is functional, organism-based.
Assay [16] has as its system Rattus norvegicus. Kind of assay: […] in normal rats at a hypoglycemic dose of 0.024 mmol/kg. The assay is classed as functional.
The subject of assay [17] is Rattus norvegicus. Kind of assay: Percent change in blood glucose in normal rats at a hypoglycemic dose of 0.072 mmol/kg against control. In kind it is functional. The essentials: (§2)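 Female rats (175–195 g) were fasted 6–9 h and given compound orally as a suspension in 0.5% (w/v) methylcellulose (5 mL/kg). Blood glucose was measured enzymatically 45 min after dosing. Values are mean ± SEM, expressed as percent change against the control group.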

The species entered for assay [18] is Oryctolagus cuniculus. Kind of assay: In vitro insulin release was stimulated by the compound at a concentration of 0.1 mmol/L. In kind it is functional. The essentials: as §1
Assay [19] deals with Rattus norvegicus. Kind of assay: Percent change in blood glucose in normal rats at a hypoglycemic dose of 0.008 mmol/kg against control. In kind it is functional. Put shortly:
as §2

Assay [20] has as its system Rattus norvegicus. Nature of the assay: […] in normal rats at a hypoglycemic dose of 0.072 mmol/kg. The assay is classed as functional.
Assay [21] relates to Rattus norvegicus. Nature of the assay: In vivo increase of plasma insulin in normal rats at a hypoglycemic dose of 0.008 mmol/kg. In kind it is functional, organism-based.
Assay [22] has as its system Rattus norvegicus. Nature of the assay: Percent change in blood glucose in normal rats at a hypoglycemic dose of 0.024 mmol/kg against control. The assay is classed as functional. Put shortly: as §2
Assay [23] concerns Rattus norvegicus. Kind of assay: […] in normal rats at a hypoglycemic dose of 0.60 mmol/kg. In kind it is functional.
In assay [24] the test system is Rattus norvegicus. Nature of the assay: Percent change in plasma insulin in normal rats at a hypoglycemic dose of 0.60 mmol/kg against control. In kind it is functional.
Assay [25] relates to Rattus norvegicus. Nature of the assay: In vivo increase of plasma insulin in normal rats at a hypoglycemic dose of 0.60 mmol/kg. The assay is classed as functional, organism-based.
Assay [26] relates to Rattus norvegicus. Kind of assay: Percent change in blood glucose in normal rats at a hypoglycemic dose of 0.60 mmol/kg against control. The assay is classed as functional. Put shortly:
as §2

In assay [27] the test system is Rattus norvegicus. Nature of the assay: In vivo increase of plasma insulin in normal rats at a hypoglycemic dose of 0.028 […]. The assay is classed as functional, organism-based.
Assay [28] relates to Rattus norvegicus. Kind of assay: Percent change in plasma insulin in normal rats at a hypoglycemic dose of 0.0084 mmol/kg against control.
The subject of assay [29] is Rattus norvegicus. Nature of the assay: In vivo increase of plasma insulin in normal rats at a hypoglycemic dose of 0.0084 […]. In kind it is functional, organism-based.
Assay [30] relates to Rattus norvegicus. Kind of assay: […] in normal rats at a hypoglycemic dose of 0.0084 mmol/kg. The assay is classed as functional.
Assay [31] is filed under the species Rattus norvegicus. Nature of the assay: Percent change in blood glucose against control. The assay is classed as functional. Put shortly:
as §2

The species entered for assay [32] is Rattus norvegicus. Kind of assay: Percent change in plasma insulin against control. In kind it is functional.
The test system of assay [33] is Rattus norvegicus. Nature of the assay: […] in normal rats at a hypoglycemic dose of 0.028 mmol/kg. In kind it is functional.
Assay [34] relates to Rattus norvegicus. Kind of assay: […] in normal rats at a hypoglycemic dose of 2.0 mmol/kg. The assay is classed as functional.
Assay [35] deals with Rattus norvegicus. Nature of the assay: Percent change in blood glucose in normal rats at a hypoglycemic dose of 2.0 mmol/kg. against control. The assay is classed as functional. The essentials: as §2
The test system of assay [36] is Rattus norvegicus. Kind of assay: In vivo increase of plasma insulin in normal rats at a hypoglycemic dose of 2.0 mmol/kg. The assay is classed as functional, organism-based.

As usually defined, the IC50 is the concentration needed to halve the response being measured. A higher IC50 goes with a need for much substance. On to `CCCCNC(=O)NS(=O)(=O)c1ccc(C)cc1` [TOLBUTAMIDE], for which the Insulin release in the assay listed under Oryctolagus cuniculus [1] is listed as 4.23; in the assay filed under Oryctolagus cuniculus [2], 1.81; in the assay filed under Oryctolagus cuniculus [5], 0.95; in the assay filed under Oryctolagus cuniculus [7] it was 4.33. The compound further displayed a half-inhibitory concentration (IC50) in the assay listed under Rattus norvegicus [3] greater than 500 µM. The Plasma insulin in the assay with Rattus norvegicus [4] was found to be 278 pM l-1. In addition, in the assay with Rattus norvegicus [6], the Blood glucose was 3.86 mmol/L.

`COc1cccc(C(=O)NCCc2ccc(S(=O)(=O)N3CCN(C4CCCCC4)C3=N)cc2)c1`: the Insulin release in the assay filed under Oryctolagus cuniculus [8] came to 2.24; in the assay filed under Oryctolagus cuniculus [9], 3.66; in the assay filed under Oryctolagus cuniculus [2], 2.08; in the assay listed under Oryctolagus cuniculus [5] it was 0.98; in the assay listed under Oryctolagus cuniculus [7], 3.13. Besides, in the assay with Rattus norvegicus [10], the Blood glucose is 3.08 mM. In addition, the IC50 in the assay filed under Rattus norvegicus [3] stood at 20 µM. For the same compound, the Plasma insulin with Rattus norvegicus [11] is 285 pM l-1.

For `CCCC(=O)NCCc1ccc(S(=O)(=O)N2CCN(C3CCCCC3)C2=N)cc1`, the Insulin release worked out at 2.18 in the assay listed under Oryctolagus cuniculus [8]; 3.06 in the assay listed under Oryctolagus cuniculus [9]; 1.84 in the assay filed under Oryctolagus cuniculus [2]; 1.02 in the assay filed under Oryctolagus cuniculus [5]; 2.51 in the assay filed under Oryctolagus cuniculus [18]. The Change in the assay with Rattus norvegicus [12] was 12%; with Rattus norvegicus [17], -38%; in the assay with Rattus norvegicus [19] it was -17%; in the assay with Rattus norvegicus [22] it was -38%. Also, the Blood glucose in the assay on Rattus norvegicus [13] was determined as 4.86 mM; in the assay on Rattus norvegicus [16], 3.62 mM; in the assay on Rattus norvegicus [20], 3.63 mM. For the same compound, the figures for the Plasma insulin in the assay with Rattus norvegicus [14], with Rattus norvegicus [15] and with Rattus norvegicus [21] were 310 pM l-1, 396 pM l-1 and 108 pM l-1, respectively. This compound also returned a half-inhibitory concentration (IC50) in the assay listed under Rattus norvegicus [3] of 71 µM.

As for `N=C1N(C2CCCCC2)CCN1S(=O)(=O)c1ccc(N)cc1`, the Insulin release was 1.74 in the assay filed under Oryctolagus cuniculus [8]; 3.21 in the assay filed under Oryctolagus cuniculus [1]; 1.22 in the assay listed under Oryctolagus cuniculus [2]; 1.01 in the assay listed under Oryctolagus cuniculus [5]; 3.21 in the assay listed under Oryctolagus cuniculus [7]. In the assay on Rattus norvegicus [23], the Blood glucose stood at 4.66 mM. The compound further registered a half-maximal inhibitory concentration (IC50) in the assay filed under Rattus norvegicus [3] of 180 µM. The Change with Rattus norvegicus [24] was 42%; with Rattus norvegicus [26], -21%. The Plasma insulin in the assay on Rattus norvegicus [25] amounted to 136 pM l-1.

As for `C/C=C/C(=O)NCCc1ccc(S(=O)(=O)N2CCN(C3CCCCC3)C2=N)cc1`, the results for the Insulin release in the assay listed under Oryctolagus cuniculus [9], in the assay listed under Oryctolagus cuniculus [2] and in the assay filed under Oryctolagus cuniculus [5] were 1.82, 2.73 and 1.88, respectively. Also, the Plasma insulin is 476 pM l-1 with Rattus norvegicus [27] and 163 pM l-1 with Rattus norvegicus [29]. This compound also displayed a concentration for half-maximal inhibition (IC50) in the assay listed under Rattus norvegicus [3] of 180 µM. Also, the Change in the assay with Rattus norvegicus [28] was 71%; in the assay listed under Rattus norvegicus [31] it was -31% and -42%; in the assay filed under Rattus norvegicus [32] it was 397%. Moreover, the Blood glucose came to 4.04 mM with Rattus norvegicus [30] and 3.42 mM with Rattus norvegicus [33].

In the case of `N=C(N)NC(=N)NCCc1ccccc1` [PHENFORMIN], in the assay on Rattus norvegicus [34], the Blood glucose came out at 5.52 mM. For the same compound, half-maximal inhibition in the assay listed under Rattus norvegicus [3] (IC50) was put at 180 µM. In addition, the Change in the assay with Rattus norvegicus [35] is -10% and -6%. In the assay on Rattus norvegicus [36], the Plasma insulin came to 86.1 pM l-1.
